Consider 35 molecules from ChEMBL document CHEMBL3046938, “Synthesis and fungicidal activity of novel 2-oxocycloalkylsulfonylureas” (J Agric Food Chem, 2005).

Experiment [1] deals with Fusarium graminearum. As to the kind of experiment: Fungicidal activity against Fusarium graminearum assessed as mycelial growth inhibition in potato dextrose agar at 50 ug/mL at 24 +/- 0.5 degC. It is filed as functional. An outline of the steps: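 Single-concentration screen against G. zeae by mycelium growth rate test. Compound in acetone was mixed into PDA at 50 μg/mL, fungus cakes were placed on the plates and grown at 24 ± 0.5 °C, with an acetone blank and three replicates. Percent inhibition was recorded.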

In experiment [2] the test system is Botrytis cinerea. As to the kind of experiment: Fungicidal activity against Botryotinia fuckeliana assessed as mycelial growth inhibition in potato dextrose agar at 24 +/- 0.5 degC. The format is functional, organism-based. An outline of the steps:
(§1)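 Mycelium growth rate test. Compounds in acetone were mixed into PDA at 100, 50, 25, 12.5 and 6.25 μg/mL, fungus cakes were placed on the plates and grown at 24 ± 0.5 °C, with an acetone blank and three replicates. Inhibition rates were measured, and EC50 and EC90 were estimated by logit analysis.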

In experiment [3] the test system is Fusarium oxysporum f. sp. vasinfectum. As to the kind of experiment: Fungicidal activity against Fusarium oxysporum f. sp. vasinfectum assessed as mycelial growth inhibition in potato dextrose agar at 24 +/- 0.5 degC. The format is functional, organism-based. An outline of the steps:
as §1

The subject of experiment [4] is Pythium aphanidermatum. As to the kind of experiment: Fungicidal activity against Pythium aphanidermatum assessed as mycelial growth inhibition in potato dextrose agar at 24 +/- 0.5 degC. It is filed as functional, organism-based. The method, boiled down: as §1
Experiment [5] deals with Rhizoctonia solani. Nature of the experiment: Fungicidal activity against Rhizoctonia solani assessed as mycelial growth inhibition in potato dextrose agar at 24 +/- 0.5 degC. It is filed as functional, organism-based. An outline of the steps:
as §1

Experiment [6] relates to Verticillium dahliae. As to the kind of experiment: Fungicidal activity against Verticillium dahliae assessed as mycelial growth inhibition in potato dextrose agar at 24 +/- 0.5 degC. The format is functional, organism-based. The method, boiled down: as §1
Experiment [7] relates to Fusarium graminearum. Nature of the experiment: Fungicidal activity against Fusarium graminearum assessed as mycelial growth inhibition in potato dextrose agar at 24 +/- 0.5 degC. The format is functional, organism-based. An outline of the steps:
as §1

The test system of experiment [8] is Colletotrichum orbiculare. Nature of the experiment: Fungicidal activity against Colletotrichum orbiculare assessed as mycelial growth inhibition in potato dextrose agar at 24 +/- 0.5 degC. It is filed as functional, organism-based. An outline of the steps:
as §1

In brackets after ≈: the same amount, converted by molar mass.

Take `O=C(NC1CCCCCCCCCCC(=O)OCCC1)NS(=O)(=O)C1CCCCCCCCCCC1=O` (stereo not drawn): the inhibition at 50 µg/mL in experiment [1] came to 26.1%.
`Cc1ccnc(NC(=O)NS(=O)(=O)C2CCCCCCCCCCC2=O)n1` (stereo not drawn): the inhibition at 50 µg/mL in experiment [1] worked out at 18.1%.
The same measure, in the same setting: in the case of `COc1cc(Cl)nc(NC(=O)NS(=O)(=O)C2CCCCCCCCCCC2=O)n1` (stereo not drawn) it was 34.5%; in that of `COc1cc(OC)nc(NC(=O)NS(=O)(=O)C2CCCCCCCCCCC2=O)n1` (stereo not drawn), 26.5%.
On the same count and under the same terms, the value for `Cc1cc(C)nc(NC(=O)NS(=O)(=O)C2CCCCCCCCCCC2=O)n1` (stereo not drawn) was 18.1%.
Same read-out and setting: in the case of `CCc1cc(CC)nc(NC(=O)NS(=O)(=O)C2CCCCCCCCCCC2=O)n1` (stereo not drawn) it was 55.6%; in that of `CCCc1cc(CCC)nc(NC(=O)NS(=O)(=O)C2CCCCCCCCCCC2=O)n1` (stereo not drawn), 34.5%.
For the molecule `CC(C)c1cc(C(C)C)nc(NC(=O)NS(=O)(=O)C2CCCCCCCCCCC2=O)n1` (stereo not drawn), the inhibition at 50 µg/mL in experiment [1] is 55.6%.
Consider `Cc1ccc(NC(=O)NS(=O)(=O)C2CCCCCCCCCCC2=O)cc1` (stereo not drawn), for which the inhibition at 50 µg/mL in experiment [1] amounted to 34.5%.
On the same count and under the same terms, the value for `COc1ccc(NC(=O)NS(=O)(=O)C2CCCCCCCCCCC2=O)cc1` (stereo not drawn) was 18.1%.
The same measure, in the same setting: in the case of `O=C(Nc1ccc(Cl)cc1)NS(=O)(=O)C1CCCCCCCCCCC1=O` (stereo not drawn) it was 49%; in that of `O=C(Nc1ccccc1Cl)NS(=O)(=O)C1CCCCCCCCCCC1=O` (stereo not drawn), 49%; in that of `O=C(Nc1ccc(F)cc1)NS(=O)(=O)C1CCCCCCCCCCC1=O` (stereo not drawn), 18.1%.
Still for that read-out and setting: the value for `O=C(Nc1ccc(Cl)c(Cl)c1)NS(=O)(=O)C1CCCCCCCCCCC1=O` (stereo not drawn) was 55.6%.
With `O=C(Nc1cc(Cl)ccc1Cl)NS(=O)(=O)C1CCCCCCCCCCC1=O` (stereo not drawn), the EC50 came to 7.8 µg/mL (≈ 17.4 µM) in experiment [2]; 19.5 µg/mL (≈ 43.5 µM) in experiment [3]; 16.7 µg/mL (≈ 37.1 µM) in experiment [4]; 38.9 µg/mL (≈ 86.6 µM) in experiment [5]; 22 µg/mL (≈ 49 µM) in experiment [6]; 31.5 µg/mL (≈ 70 µM) in experiment [7]. Moreover, the EC50 in experiment [8] was found to be 13.5 µg/mL (≈ 30.1 µM). The EC90 was determined as 33.8 µg/mL (≈ 75.1 µM) in experiment [2]; 53.8 µg/mL (≈ 120 µM) in experiment [3]; 49.9 µg/mL (≈ 111 µM) in experiment [4]; 106 µg/mL (≈ 235 µM) in experiment [5]; 142 µg/mL (≈ 316 µM) in experiment [6]; 169 µg/mL (≈ 377 µM) in experiment [7]. Moreover, in experiment [8], the concentration for an effect of 90% (EC90) is 64.3 µg/mL (≈ 143 µM). Besides, the inhibition at 50 µg/mL in experiment [1] was found to be 81.6%.
As for `Cc1cccc(NC(=O)NS(=O)(=O)C2CCCCCCCCCCC2=O)c1` (stereo not drawn), in experiment [1], the inhibition at 50 µg/mL worked out at 34.5%.
As to `Cc1ccc(NC(=O)NS(=O)(=O)C2CCCCCCCCCCC2=O)cc1C` (stereo not drawn), the EC50 turned out to be 9.57 µg/mL (≈ 23.4 µM) in experiment [2]; 24 µg/mL (≈ 58.8 µM) in experiment [3]; 33.5 µg/mL (≈ 82.1 µM) in experiment [4]; 112 µg/mL (≈ 274 µM) in experiment [5]; 33.7 µg/mL (≈ 82.5 µM) in experiment [6]; 39 µg/mL (≈ 95.5 µM) in experiment [7]. In addition, the EC50 in experiment [8] was found to be 30.4 µg/mL (≈ 74.5 µM). Also, the EC90 in experiment [2] turned out to be 35.9 µg/mL (≈ 87.8 µM); in experiment [3], 98 µg/mL (≈ 240 µM); in experiment [4], 124 µg/mL (≈ 303 µM); in experiment [5], 556 µg/mL (≈ 1360 µM); in experiment [6] it was 484 µg/mL (≈ 1180 µM); in experiment [7], 176 µg/mL (≈ 431 µM). For the same molecule, in experiment [8], the EC90 amounted to 105 µg/mL (≈ 256 µM). Besides, the inhibition at 50 µg/mL in experiment [1] amounted to 77.3%.
On to `O=C(Nc1cccc([N+](=O)[O-])c1)NS(=O)(=O)C1CCCCCCCCCCC1=O` (stereo not drawn), for which the inhibition at 50 µg/mL in experiment [1] turned out to be 18.1%.
The same measure, in the same setting: in the case of `O=C(Nc1cccc(Cl)c1)NS(=O)(=O)C1CCCCCCCCCCC1=O` (stereo not drawn) it was 42%; in that of `CC(=O)c1ccc(NC(=O)NS(=O)(=O)C2CCCCCCCCCCC2=O)cc1` (stereo not drawn), 9.3%.
As to `O=C1CCCCCCCCCCC1S(=O)(=O)Nc1ccc(Cl)cc1` (stereo not drawn), the EC50 was 7.62 µg/mL (≈ 20.5 µM) in experiment [2]; 24.6 µg/mL (≈ 66.1 µM) in experiment [3]; 17.6 µg/mL (≈ 47.3 µM) in experiment [4]; 6.82 µg/mL (≈ 18.3 µM) in experiment [5]; 10.2 µg/mL (≈ 27.5 µM) in experiment [6]; 30 µg/mL (≈ 80.8 µM) in experiment [7]. For the same molecule, in experiment [8], the 50% effective concentration (EC50) was 13.8 µg/mL (≈ 37 µM). Further, the EC90 in experiment [2] was determined as 39 µg/mL (≈ 105 µM); in experiment [3], 293 µg/mL (≈ 788 µM); in experiment [4] it was 59.6 µg/mL (≈ 160 µM); in experiment [5], 57 µg/mL (≈ 153 µM); in experiment [6] it was 55.3 µg/mL (≈ 149 µM); in experiment [7] it was 414 µg/mL (≈ 1110 µM). The EC90 in experiment [8] was 54.8 µg/mL (≈ 147 µM). The inhibition at 50 µg/mL in experiment [1] is 72.6%.
Take `O=C(Nc1cc(Cl)ccc1Cl)NS(=O)(=O)C1CCCCCC1=O` (stereo not drawn): the inhibition at 50 µg/mL in experiment [1] turned out to be 18.1%.
Same read-out and setting: the value for `Cc1ccc(NC(=O)NS(=O)(=O)C2CCCCCC2=O)c(C)c1` (stereo not drawn) was 9.3%; that for `COc1cc(OC)nc(NC(=O)NS(=O)(=O)C2CCCCCC2=O)n1` (stereo not drawn) was 18.1%.
For the molecule `O=C(Nc1ccc(Cl)cc1)NS(=O)(=O)C1CCCCCC1=O` (stereo not drawn), the inhibition at 50 µg/mL in experiment [1] came to 18.1%.
Still for that read-out and setting: in the case of `Cc1ccc(NC(=O)NS(=O)(=O)C2CCCCCC2=O)cc1` (stereo not drawn) it was 18.1%; in that of `O=C(Nc1ccc(Cl)c(Cl)c1)NS(=O)(=O)C1CCCCCC1=O` (stereo not drawn), 18.1%.
The same measure, in the same setting: the value for `O=C(Nc1cc(Cl)ccc1Cl)NS(=O)(=O)C1CCCCC1=O` (stereo not drawn) was 26.5%.
On the same count and under the same terms, the value for `Cc1ccc(NC(=O)NS(=O)(=O)C2CCCCC2=O)c(C)c1` (stereo not drawn) was 26.5%; that for `COc1cc(OC)nc(NC(=O)NS(=O)(=O)C2CCCCC2=O)n1` (stereo not drawn) was 18.1%.
For `O=C(Nc1ccc(Cl)cc1)NS(=O)(=O)C1CCCCC1=O` (stereo not drawn), the inhibition at 50 µg/mL in experiment [1] came to 18.1%.
For `Cc1ccc(NC(=O)NS(=O)(=O)C2CCCCC2=O)cc1` (stereo not drawn), in experiment [1], the inhibition at 50 µg/mL was found to be 18.1%.
The same measure, in the same setting: in the case of `O=C(Nc1ccc(Cl)c(Cl)c1)NS(=O)(=O)C1CCCCC1=O` (stereo not drawn) it was 18.1%.
With `COC(=O)Nc1nc2ccccc2[nH]1` [CARBENDAZIM], the EC50 in experiment [3] was 0.54 µg/mL (≈ 2.82 µM); in experiment [4], 20.4 µg/mL (≈ 107 µM); in experiment [5], 1.41 µg/mL (≈ 7.37 µM); in experiment [6] it was 18.2 µg/mL (≈ 95.2 µM); in experiment [7], 1.95 µg/mL (≈ 10.2 µM); in experiment [8] it was 39.8 µg/mL (≈ 208 µM). In addition, the EC90 in experiment [3] was found to be 2.98 µg/mL (≈ 15.6 µM); in experiment [4], 75.9 µg/mL (≈ 397 µM); in experiment [5], 2.82 µg/mL (≈ 14.7 µM); in experiment [6], 93.3 µg/mL (≈ 488 µM); in experiment [7], 4.46 µg/mL (≈ 23.3 µM); in experiment [8], 200 µg/mL (≈ 1040 µM).
Consider `CC12CC1(C)C(=O)N(c1cc(Cl)cc(Cl)c1)C2=O` (stereo not drawn) [PROCYMIDONE], for which, in experiment [2], the EC90 came to 5.75 µg/mL (≈ 20.2 µM).
